# According to PubChem BioAssay:
# Calls of active or inactive are those of the source.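 How the source made its calls, unless noted: active means inhibition at or above 50% relative to wild type and mutant plate controls; inactive means inhibition below 50%.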
# Experiments:
# [1] = inhibitors of TNFa-induced NFkB p65 translocation, primary screen, imaging, HUVEC, MLSMR starter and 10KST1 sets (AID 438;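 active means inhibition above 20% together with a positive visual image hit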;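 further: compound added about 3h40 before a 20 min TNFalpha stimulation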;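 on inhibition: signal is the nuclear over cytoplasmic p65 intensity ratio per well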); details: HUVEC TNFa-induced p65 nuclear translocation; cell count: measured here: nuclei count (cytotoxicity indicator), at 2.08 µM; inhibition: at 2 µM, stronger effect = higher value, 0% TNFa-plus-vehicle, 100% no-TNFa wells
# [2] = endothelial E-selectin expression blockers – imaging, HUVEC, immunofluorescence, MLSMR starter and 10KST1 sets, primary screen (AID 487;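 active means visually confirmed hit in the image check and inhibition above 20%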;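 on inhibition: signal is fraction of cell area covered by stained E-selectin grains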;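 on nuclei count: 100% = median nuclei count of all wells on the same plate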); details: HUVEC TNFalpha-induced E-selectin immunofluorescence imaging, at 2 µM; inhibition: stronger effect = higher value; nuclei count: measured here: cell number, toxicity
# [3] = Primary imaging screen for DUSP6 inhibitors that restore phospho-Erk in transfected HeLa cells, chemical complementation (AID 609;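 active means compounds giving at least 50% inhibition in the cell-based MKP-3 phosphatase rescue imaging test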;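 on inhibition: phospho-Erk level distribution per well compared with pooled transfected vehicle control wells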); details: HeLa MKP-3 transfected, phospho-Erk imaging KS statistic, at 10 µM, cells stimulated with TPA for 15 min
# [4] = biological target: Dual specificity protein phosphatase 6 (Homo sapiens) (UniProt Q16828); experiment: as above; details: HeLa MKP-3 transfected, phospho-Erk imaging KS statistic; at 10 µM; stronger effect = higher value; cells stimulated with TPA for 15 min
# [5] = biological target: Voltage-gated potassium channel subunit beta-2 (Rattus norvegicus) (UniProt P62483); experiment: inhibitors of rat Kvbeta2 reductase activity – biochemical, NADPH fluorescence, primary screen (AID 622;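 active means fluorescence slope higher than the sample average by over 3 SD, cut at about -0.22 in these data, passing the limit was not always enough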;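 further: slope of raw intensity against log time taken from 70 to 1610 s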); details: recombinant KvBeta, 4-cyanobenzaldehyde reduction, at 10 µM, stronger effect = higher value
# [6] = biological target: Voltage-gated potassium channel subunit beta-2 (Rattus norvegicus) (UniProt P62483); experiment: enhancers of rat Kvbeta2 NADPH turnover – biochemical, NADPH fluorescence, primary screen (AID 623;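 active means NADPH fluorescence slope more negative than the mean of all samples by about 3 SD, 99.7% confidence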;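 further: fluorescence intensity change per second fitted from 20 to 320 s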); details: Recombinant KvBeta, NADPH fluorescence decrease slope, 10 min; at 10 µM; stronger effect = lower value
# [7] = biological target: Alpha-2C adrenergic receptor (Homo sapiens) (UniProt P18825); experiment: compounds altering alpha2C-coupled GIRK flux – cell-based, HEK293 alpha2C/GIRK1/2, thallium flux, primary screen (AID 624;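 active means fluorescence slope after compound addition differing from the mean of all screened samples at 99.7% confidence, in either direction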;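 further: slope of fluorescence ratio to pre-addition baseline per second over 15 to 24 s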); details: thallium flux BTC fluorescence, at 10 µM, actives lie on both sides
# [8] = inhibitors of larval lipid processing in zebrafish, primary screen, whole organism, PED6 fluorescence, gall bladder and intestine (AID 686;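 active means a full or partial loss of lipid-probe fluorescence in the fish gall bladder, intestine or both, judged by eye; inactive means no fluorescence loss, or compound toxic to the fish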;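 further: larvae 5 to 7 days old with five fish per well; signal comes from phospholipase A2 cleavage of quenched PED6 carried via bile; overnight exposure to compound and PED6 before scoring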); details: Zebrafish larvae PED6 lipid processing, fluorescence scoring; screened at 20 µM (by protocol)
# In short: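 System: live zebrafish larvae aged 5-7 days, whole organism; measure: graded gall bladder and intestinal fluorescence inhibition per well; incubation: overnight exposure; reagent: ingested quenched lipid PED6 at 100 nM; signal: By-eye fluorescence microscopy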
# [9] = loss of swimming-algae plug formation – whole organism, Chlamydomonas reinhardtii, WT vs cilia-less mutant, absorbance, 96-well, primary screen (AID 463189); details: Chlamydomonas reinhardtii gravitaxis, OD600 absorbance, 2 days; at 10 µM; stronger effect = higher value;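 further: 0% = wild type cc124 cells in DMSO and 100% = ciliumless bld1 mutant cells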
# [10] = measured here: cell density z-score
# [11] = measured here: nuclear c-Myc green intensity z-score
# [12] = measured here: nuclear pErk red intensity z-score, stronger effect = higher value
# Voltage-gated potassium channel subunit beta-2 (Rattus norvegicus), sequence (P62483 whole entry, looked up): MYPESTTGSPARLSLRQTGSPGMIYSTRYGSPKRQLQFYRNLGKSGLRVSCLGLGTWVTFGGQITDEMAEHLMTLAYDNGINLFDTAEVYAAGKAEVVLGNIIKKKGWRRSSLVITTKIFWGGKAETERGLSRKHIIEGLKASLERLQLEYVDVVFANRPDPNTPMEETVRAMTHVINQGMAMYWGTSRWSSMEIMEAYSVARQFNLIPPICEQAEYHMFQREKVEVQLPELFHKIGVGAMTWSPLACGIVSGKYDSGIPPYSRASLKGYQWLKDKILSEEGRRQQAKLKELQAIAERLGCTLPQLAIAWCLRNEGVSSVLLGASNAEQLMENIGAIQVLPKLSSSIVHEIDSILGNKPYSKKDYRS
# Alpha-2C adrenergic receptor (Homo sapiens), sequence (P18825 whole entry, looked up): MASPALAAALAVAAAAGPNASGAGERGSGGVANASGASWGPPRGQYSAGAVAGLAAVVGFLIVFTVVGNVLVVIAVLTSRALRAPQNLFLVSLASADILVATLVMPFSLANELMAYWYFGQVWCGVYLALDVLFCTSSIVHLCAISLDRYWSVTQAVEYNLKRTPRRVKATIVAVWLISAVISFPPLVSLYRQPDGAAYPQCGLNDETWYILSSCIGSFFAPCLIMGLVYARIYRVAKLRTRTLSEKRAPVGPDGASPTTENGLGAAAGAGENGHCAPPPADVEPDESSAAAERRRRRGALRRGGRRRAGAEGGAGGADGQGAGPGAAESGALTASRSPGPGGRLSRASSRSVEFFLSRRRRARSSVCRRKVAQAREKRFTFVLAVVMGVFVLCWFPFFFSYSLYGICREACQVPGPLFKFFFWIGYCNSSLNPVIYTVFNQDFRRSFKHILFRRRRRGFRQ
# Dual specificity protein phosphatase 6 (Homo sapiens), sequence (Q16828 whole entry, looked up): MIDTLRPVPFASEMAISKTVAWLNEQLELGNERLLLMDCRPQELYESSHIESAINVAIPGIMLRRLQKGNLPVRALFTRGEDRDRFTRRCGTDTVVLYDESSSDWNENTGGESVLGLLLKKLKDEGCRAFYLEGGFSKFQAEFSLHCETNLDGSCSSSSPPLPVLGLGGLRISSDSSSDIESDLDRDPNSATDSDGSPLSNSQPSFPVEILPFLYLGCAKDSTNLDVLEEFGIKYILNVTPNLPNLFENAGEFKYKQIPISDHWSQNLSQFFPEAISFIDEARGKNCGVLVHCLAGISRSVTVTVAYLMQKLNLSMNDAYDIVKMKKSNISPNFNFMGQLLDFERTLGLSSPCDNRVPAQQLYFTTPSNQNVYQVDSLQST
Compound,cell count [1],inhibition [1],inhibition [2],nuclei count [2] [%],"z-score [3, 10]","z-score [3, 11]","z-score [3, 12]",inhibition [4],fluorescence slope [5],NADPH fluorescence slope [6],slope [7],outcome [8],inhibition [9]
CC(=O)N1CCC2(CC1)C(C#N)=C(N)Oc1n[nH]c(C(F)(F)F)c12,509,-9.9% (inactive),-79.8% (inactive),156,1.26,0.347,-0.954,-1.12% (inactive),-0.349 (inactive),-1.5e-05 (inactive),0.00543 (inactive),inactive,10.5% (inactive)
C=CCNc1nc(-c2ccc(O)c(C(N)=O)c2)cs1,651,-7.7% (inactive),-37.4% (inactive),154,1.4,-1.92,0.332,7.48% (inactive),-0.465 (inactive),-0.000295 (inactive),0.00459 (inactive),inactive,22.9% (inactive)
CC(C(=O)N1CCOCC1)N1C(=O)c2ccccc2C1=O (stereo not drawn),306,-3% (inactive),-45.1% (inactive),96,1.24,-0.122,-1.67,-8.76% (inactive),-0.419 (inactive),2.4e-06 (inactive),0.0049 (inactive),inactive,15.3% (inactive)
CCCCCCSC1=C(C#N)C(c2ccccc2)CC(=O)N1 (stereo not drawn),469,0.6% (inactive),-6.9% (inactive),74.3,0.751,0.0915,-1.53,18.9% (inactive),-0.513 (inactive),-6.1e-05 (inactive),0.00499 (inactive),inactive,24.3% (inactive)
N#Cc1ccc(-c2ccco2)nc1SCC(=O)c1ccc(Cl)cc1,431,0% (inactive),-80.7% (inactive),138,-1.49,-0.417,1.23,7.83% (inactive),-0.288 (inactive),-2.9e-05 (inactive),0.00718 (inactive),inactive,-1.61% (inactive)
CCCCNC(=O)N1CCOCCOCCN(C(=O)NCCCC)CCOCC1,524,-14.1% (inactive),-164% (inactive),138,2.57,-1.63,-0.914,31.7% (inactive),-0.55 (inactive),-2.2e-05 (inactive),0.0049 (inactive),inactive,9.99% (inactive)
C1CCCN(CCCCN2CCCCCC2)CC1,575,-1.5% (inactive),-211% (inactive),129,-2.5,1.44,-0.0614,-5.89% (inactive),-0.456 (inactive),-0.000347 (inactive),0.00726 (inactive),inactive,-11.5% (inactive)
COc1ccc(C2=Nn3c(nnc3-c3cccnc3)SC2)cc1OC,614,-5.8% (inactive),-109% (inactive),152,-0.53,0.48,0.0126,-7.86% (inactive),-0.398 (inactive),-0.000172 (inactive),0.00709 (inactive),inactive,2.3% (inactive)
CN(C)CCCOC(=O)C1c2ccccc2Oc2ccccc21,542,1.3% (inactive),31.3% (inactive),169,-1.43,-0.729,0.0446,-8.76% (inactive),-0.329 (inactive),-1.7e-05 (inactive),0.00512 (inactive),inactive,8% (inactive)
Cc1cc(C)n2c3c(c(C#N)c2n1)CC(C)(C)OC3,670,-7.2% (inactive),55.6% (inactive),131,0.0106,-1.04,-0.0691,11.3% (inactive),-0.327 (inactive),2.8e-06 (inactive),0.00519 (inactive),inactive,14.5% (inactive)
COC(=O)c1ccc(=O)n(Cc2ccc3c(c2)OCO3)c1,394,-2.1% (inactive),-128% (inactive),137,2.55,0.425,-1.58,2.46% (inactive),-0.427 (inactive),-4.6e-05 (inactive),0.00627 (inactive),inactive,-6.36% (inactive)
CC(C)OC(=O)C(C#N)c1nc2ccccc2nc1N1CCN(Cc2ccc3c(c2)OCO3)CC1 (stereo not drawn),351,-4.7% (inactive),-35.2% (inactive),129,-0.0424,0.237,-0.926,3.5% (inactive),-0.459 (inactive),-0.000113 (inactive),0.00323 (inactive),inactive,17% (inactive)
CCOC(=O)c1oc2cc(O)cc(C)c2c(=O)c1-c1cscn1,583,-5.6% (inactive),-117% (inactive),133,0.544,-0.073,-1.73,19.8% (inactive),-0.569 (inactive),-4.5e-05 (inactive),0.0036 (inactive),inactive,-5.6% (inactive)
COc1cc(C(=O)OCCN2CCCCC2)ccc1O,675,-2.2% (inactive),38.8% (inactive),199,-0.395,-0.645,0.828,-3.98% (inactive),-0.493 (inactive),-0.000169 (inactive),0.00513 (inactive),inactive,17.1% (inactive)
COCCn1c(N)c(C(=O)NCC2CCCO2)c2nc3ccccc3nc21 (stereo not drawn),564,-8.3% (inactive),-74.5% (inactive),106,0.365,-2.02,0.128,-11.5% (inactive),-0.0102 (inactive),7e-06 (inactive),0.00477 (inactive),inactive,26.2% (inactive)
CCN(CC)CCNC(=O)c1c(C)oc2cc(Br)c(OC)cc12,496,-8.7% (inactive),-70.3% (inactive),112,2.28,0.845,-0.848,15.8% (inactive),-0.55 (inactive),-3.1e-05 (inactive),0.0063 (inactive),inactive,-1.94% (inactive)
O=C(Nc1ccc(Cl)cn1)C1CCCN1S(=O)(=O)c1ccccc1 (stereo not drawn),365,4.7% (inactive),-101% (inactive),154,2.19,0.087,-0.0829,11.3% (inactive),-0.415 (inactive),-4e-05 (inactive),0.00596 (inactive),inactive,-3.35% (inactive)
COC(=O)CCc1c(C)[nH]c(C(=O)OCc2ccccc2)c1C,596,-4.1% (inactive),-34% (inactive),179,-1.2,-0.0699,0.772,-5.89% (inactive),-0.487 (inactive),-0.00013 (inactive),0.00445 (inactive),inactive,-0.974% (inactive)
COc1ccc(OCC(O)Cn2c(Nc3cccc(C)c3)nc3c2c(=O)n(C)c(=O)n3C)cc1 (stereo not drawn),514,-0.2% (inactive),-160% (inactive),139,1.7,-1.51,-0.035,26.3% (inactive),-0.541 (inactive),-3.3e-05 (inactive),0.00591 (inactive),inactive,7.54% (inactive)
N#CC1=C(N)NC(SCc2ccc(F)cc2)=C(C#N)C12CCCCC2,614,-15.5% (inactive),24.8% (inactive),164,-0.696,-0.0167,-0.195,6.04% (inactive),-0.404 (inactive),-4.7e-05 (inactive),0.0043 (inactive),inactive,-1.21% (inactive)
CCOC(=O)c1nc(N)c(C(=O)OCC)[nH]1,405,11.5% (inactive),-32.3% (inactive),94.7,-0.517,1.59,-0.341,18.2% (inactive),-0.47 (inactive),-7.9e-05 (inactive),0.00468 (inactive),inactive,-16% (inactive)
